Vif inh – blocks HIV Vif function; HEK293T cells, Vif self-association by quenched fluorescence, imaging, 24 h; inhibition, % at 7.49 µM; hit rate 0.35% among 340,000; AID 602346; in the data active means inhibition above about 50%, passing the limit was not always enough; inconclusive means no clear call, values can overlap the other calls; inactive means below about 31%
S100A4 MyoIIA – S100A4-myosin IIA interaction inhibition; P26447; S100A4/TAMRA-MyoIIA peptide fluorescence polarization; inhibition, % at 10.7 µM; hit rate 0.14% among 360,000; AID 652163;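 active means mean inhibition of at least 70% across replicates, with every replicate also reaching that level; inconclusive means mean inhibition reaches 70% but some replicates fall short; inactive means mean inhibition below 70%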
Target sequence (P26447 whole entry, looked up): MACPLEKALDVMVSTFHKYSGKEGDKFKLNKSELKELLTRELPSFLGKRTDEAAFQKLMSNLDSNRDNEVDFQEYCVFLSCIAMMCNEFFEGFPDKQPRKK
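Material: S100A4 monomer (human). Medium: Calcium-containing HEPES buffer, pH 7.2. Probe or stimulus: labelled myosin peptide probe, 5 nM. Compound dosing: one concentration per compound. Timing: polarization read 5 min after assay mix addition, stable 5–60 min. Benchmarks: DMSO as neutral control, TFP as positive control.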
miR122 inh – inhibitors of miR-122 in Huh7 cells | activation (reporter increase), % at 12.5 µM | Huh7 miR-122 Renilla luciferase sensor, 48 h; neutral wells = 0, positive control = 100 | AID 602342 | hit rate 0.3% among 340,000;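 active means mean replicate activation score at least 90 and every replicate individually at or above 90; inconclusive means only one of the two criteria met; inactive means neither criterion met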;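 further: higher luciferase means less miR-122 activity so hits act as miR-122 inhibitors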
rRNA inh HTS – inhibitors of bacterial rRNA selective over humanized ribosomes | hit rate 1.6% among 350,000 | E. coli WT GFP vs humanized-ribosome RFP mutants, fluorescence, 24 h; hits give low values; DMSO median 0, no signal -100 | GFP signal change (wild-type ribosome), % (test concentration not listed);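 active means significant combined selectivity score with lowered wild-type GFP, culture density cut under 30%, mutant RFP and density less affected; inactive means any of these conditions unmet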
FN deposition inh – fibronectin deposition inhibition; AH1F fibroblasts, Alexa488-fibronectin deposition fluorescence, overnight; hit rate 0.086% among 350,000; AID 743247; inhibition, % at 12.6 µM;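 active means mean inhibition across replicates of 30% or more, regardless of how many single replicates reach that level; inconclusive means mean under 30% yet at least half of replicates reach 30%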
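Assay system: AH1F fibroblasts assembling fluorescent fibronectin matrix; Amount: 10000 AH1F cells per well; Buffer or medium: DMEM, 2% serum; Probe or stimulus: Alexa488-fibronectin, 24 nM final in well; Doses: single compound dose, delivered by pin transfer; Incubation: 1 h adhesion, overnight exposure; Measured by: fluorescence 485/525 nm; Read-out: fibronectin deposition inhibition.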
Env fusion inh – HIV envelope-mediated fusion inhibition; HeLa-JRFL Env/CEM21 cell fusion, luciferase; inhibition, % at 12.3 µM; hit rate 1.1% among 360,000; AID 651610;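 active means mean replicate inhibition score of at least 50 and every replicate individually at or above 50; inconclusive means only one of the two criteria met; inactive means mean below 50 and not all replicates reaching 50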
Numbers stand for hits; – = inactive; ? = inconclusive; · = no result given; ! = not active in a repeat; [ ] = dose if it differs, or a comment. In the library only some 2.6% were active in any assay of this set; here they are far more common.

SMILES	Vif inh	S100A4 MyoIIA	miR122 inh	rRNA inh HTS	FN deposition inh	Env fusion inh
COc1ccc(NC(=O)c2ccc3[nH]c(C)c(C)c3c2)cc1	–	–	–	-25	–	–
CC(C)NC(=O)N(C)C[C@H]1Oc2ccc(NC(=O)Nc3ccccc3)cc2C(=O)N([C@@H](C)CO)C[C@H]1C	·	–	–	–	·	–
CCc1ccc([C@H]2[C@@H]3C(=O)C[C@@H]4C(=O)N(C5CCCCC5)C(=O)[C@@H]4[C@@H]3CN2S(=O)(=O)c2ccc(C)cc2)cc1	·	–	–	–	·	155
Cc1ccc(C(=O)c2coc3ccc(O)c(Cl)c23)cc1	–	·	–	·	–	–
COc1ccc(CN2CC3(CN(C(=O)C4CCOCC4)C3)c3c(n(C)c4cc(OC)ccc34)[C@@H]2CO)cc1	·	·	·	–	·	·
N=c1nc2n(cc1F)C1OC(CO)C(O)C1O2 (stereo unspecified)	–	–	–	–	–	69
CC(C)NC(=O)Nc1cccc2c1O[C@H](CN(C)Cc1ccccc1)[C@@H](C)CN([C@H](C)CO)C2=O	·	–	–	–	–	–
O=C1Nc2ccccc2/C1=C\C(=O)c1ccccc1	–	–	–	-19	–	–
O=C(O)c1cccc(Nc2nc(N3CCOCC3)nc(N3CCOCC3)n2)c1	–	·	–	·	–	–
CC(C)CC#Cc1ccc2c(c1)O[C@@H](CN(C)Cc1ccccn1)[C@H](C)CN([C@H](C)CO)S2(=O)=O	·	–	–	-23	–	91[16.7 µM]
C[C@@H]1CN([C@@H](C)CO)C(=O)c2cc(NS(=O)(=O)c3ccc(Cl)cc3)ccc2O[C@@H](C)CCCCO[C@H]1CN(C)CC1CC1	·	–	–	–	·	–
CCOC(=O)c1sc(SC)c(C(C)=O)c1C	–	·	–	·	·	·
CCc1ccc(C2CC3C(CN2S(=O)(=O)c2ccc(C)cc2)[C@@H](O)C[C@@H](c2ccc(CC)cc2)N3S(=O)(=O)c2ccc(C)cc2)cc1 (stereo partly specified)	·	–	·	–	–	61
CCCNC(=O)N1C[C@H](O)COC[C@@H]2O[C@@H](CC(=O)NCCCN3CCOCC3)CC[C@H]21	·	107!	–	–	–	–
CN(C)c1ccc2c(c1)[C@@H]1C[C@H](CC(=O)NCc3ccc(Cl)cc3)O[C@@H](CO)[C@@H]1O2	·	–	·	–	–	·
Cc1ccc(S(=O)(=O)NCc2ccco2)c(C)c1C	–	·	107	·	·	·
CC(=O)c1ccc(NC(=O)Nc2ccc(Br)cc2C)cc1	–	–	·	-18.6	–	–
O=C(O)/C(=C\c1ccc2ccccc2c1)c1cccc2ccccc12	–	–	·	-47	–	–
CN(C)CC(=O)Nc1ccc2c(c1)[C@@H]1C[C@H](CC(=O)N3CCc4ccccc4C3)O[C@@H](CO)[C@@H]1O2	·	–	–	–	–	–
CC1CC(C)CN(CCCNC(=O)c2cc3c(=O)[nH]c4ccccc4c3n2C)C1 (stereo unspecified)	–	–	·	–	–	–
C[C@@H]1CCCCO[C@@H](CN(C)C(=O)Nc2ccc3c(c2)OCO3)[C@H](C)CN([C@@H](C)CO)C(=O)c2cc(N(C)C)ccc2O1	·	·	–	–	·	–
CCOc1cc(C(=O)N=c2sccn2C)ccc1OC(F)F	–	–	–	-26.2	·	–
Cc1ccc2c(c1)c(CC(=O)Nc1ccc(C)c(F)c1)c(C(=O)O)n2C	–	–	–	-24	·	·
O=C(Cc1ccc(S(=O)(=O)N2CCOCC2)s1)N1CCN(S(=O)(=O)c2ccc(Cl)cc2)CC1	–	–	–	·	–	70
COc1cc(NC(=O)COc2ccccc2)ccc1NC(=O)c1ccco1	66.2	–	–	–	–	–
SMILES	Vif inh	S100A4 MyoIIA	miR122 inh	rRNA inh HTS	FN deposition inh	Env fusion inh
CCCCOc1ccc(/C=C/C(=O)NCCc2nc3ccccc3[nH]2)cc1	–	–	–	–	·	–
O=C(CN1c2ccccc2S(=O)(=O)c2ccccc21)NCc1ccc(F)cc1	–	–	·	-32.7	–	–
O=C(N[C@@H]1CC[C@H](CCNS(=O)(=O)c2ccc(Cl)cc2)O[C@H]1CO)c1cccc(F)c1	·	–	·	–	·	–
COc1ccccc1C(=O)N/C(=C\c1ccc(Br)cc1)C(=O)NCC(=O)O	–	–	·	–	–	–
NC(=O)c1ccc(=O)n(C2OC(CO)C(O)C2O)c1 (stereo unspecified)	–	–	–	–	–	–
C[C@H](NC(=O)c1ncn2c1C(=O)NC[C@H]2C)c1ccccc1	–	–	–	–	–	–
O=C(NCCSc1ccc(Br)cc1)c1ccccc1	–	–	·	–	–	–
Cc1cc(NC(=S)Nc2ccccc2)ccc1Br	–	–	·	–	·	·
Nc1nc(=S)ss1	–	–	·	-13.3	–	–
COC(=O)CCS(=O)(=O)c1nc(-c2ccccc2)cc(C(F)(F)F)n1	–	·	·	·	·	·
CC1CCCN(Cc2c(C(=O)N3CCc4ccccc4C3)nc3ccc(Cl)cn23)C1 (stereo unspecified)	–	–	–	-25	–	–
COc1ccc(CN(C)C[C@@H]2OCCCC[C@@H](C)Oc3ccc(NS(=O)(=O)c4cccs4)cc3C(=O)N([C@H](C)CO)C[C@H]2C)cc1	·	–	–	–	·	–
COC(=O)C1CCCCN1C(=O)c1cc(COc2cccc3cnccc23)on1 (stereo unspecified)	–	–	–	-31	–	64
CN(C(=O)COC(=O)c1cnc(Cl)c(Cl)c1)C1CCCCC1	–	–	–	-14	–	–
O=C(C[C@H]1C=C[C@H](NC(=O)Nc2ccccc2F)[C@@H](CO)O1)NCc1ccc(-c2ccccc2)cc1	·	–	–	–	–	–
CC=Cc1ccc2n(c1=O)C[C@H]1[C@H](CO)[C@@H](C(=O)N[C@@H](C)c3ccccc3)[C@@H]2N1Cc1cccnc1 (mixture of isomers)	·	·	–	–	·	·
CC(C)(C)n1nnnc1C(c1ccncc1)N1CCN(C2CCCCC2)CC1 (stereo unspecified)	–	–	·	–	·	·
CC(C)CC#Cc1cnc2c(c1)C(=O)N([C@@H](C)CO)C[C@H](C)[C@@H](CN(C)Cc1ccccn1)O2	·	–	–	–	–	–
COCC(=O)N1[C@H](CO)[C@H](c2ccccc2)[C@@H]1CNC(=O)c1ccccn1	·	–	108[16.7 µM]	–	–	·
O=C(CSc1nnc(CNc2ccc(F)cc2)o1)c1ccccc1	62	–	·	–	·	–
COc1ccc(NC(=O)O/N=C/c2ccccc2Cl)cc1	–	–	·	-13	–	–
COc1ccc(CNS(=O)(=O)c2ccc(OC)cc2)cc1	·	·	–	·	·	·
O=C(C[C@@H]1C/C=C/CC[C@@H](Cc2ccc(F)cc2)C(=O)O[C@H](c2ccccc2)CNC1=O)NCCO	–	–	–	–	–	83

Assay outcomes as filed in PubChem.
